Results: PubChem BioAssay AID624025 (Broad Institute, 2012)
“And” between values parts separate entries of the source, which are not always exact repeats. Equal entries are not always repeated. The source made the active and inactive calls.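 How the source made its calls: active means compounds whose fitted half-maximal growth inhibition dose lies at or below twice the top tested dose; inconclusive means flat curve with 30 to 70% growth loss, or bad fit; inactive means the rest.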

Test system: not listed separately
Experiment: S. cerevisiae growth inhibition in glucose medium, dose response, OD600, powder samples, set 4 (AID 624025)
Details: S. cerevisiae growth in glucose, OD600, 48 h; at 3 µM (top of the series)
Summary of the method: (§1)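 Incubation: 48 h static incubation at 30 °C, humidified. Material: Saccharomyces cerevisiae yeast cells, growth in glucose medium. Signal: optical density at 600 nm. Doses: pin-transferred compounds.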

Compound	activity change, negative = inhibition
CCOC(=O)N1C(=O)C2(CCCCC2)N(c2ccccc2)C1=S	-5.67% (inactive)
C/C=C/[C@@H]1[C@H]2C[C@@H](C)CC[C@@H]2C(C)=C[C@H]1C(=O)c1c(O)c(-c2ccc(O)cc2)c[nH]c1=O	-15.3% (inactive)
CCOC(=O)N1C(=O)C2(CCCCC2)N(c2cccc(C)c2)C1=S	-12.2% (inactive)
CCOC(=O)N1C(=O)C2(CCCCC2)N(c2ccc(C#N)cc2)C1=S	-20.2% (inactive)
CCOC(=O)N1C(=O)C2(CCCCC2)N(c2ccc(Cl)cc2)C1=S	0.052% (inactive)
CCOC(=O)N1C(=O)C2(CCCCC2)N(c2ccc(C)cc2)C1=S	-14.8% (inactive) and -15% (inactive)
CCOC(=O)N1C(=O)C2(CCCCC2)N(c2ccc(F)cc2)C1=S	-7.11% (inactive)

Test system: S. cerevisiae growth in glucose, OD600, 48 h
Experiment: as above
Details: not given
Summary of the method: as §1

Compound	AC50 [nM]
CC1/C=C/C=C\C=C\C=C\C=C\C=C\C=C\C(O[C@H]2OC(C)C(O)C(N)C2O)CC2OC(O)(CC(O)CC(O)C(O)CCC(O)CC(O)CC(=O)OC(C)C(C)C1O)CC(O)C2C(=O)O (stereo partly drawn)	527
